In one assay the target is T1, L-selectin (Homo sapiens, UniProt P14151).
T1 sequence (P14151 whole entry): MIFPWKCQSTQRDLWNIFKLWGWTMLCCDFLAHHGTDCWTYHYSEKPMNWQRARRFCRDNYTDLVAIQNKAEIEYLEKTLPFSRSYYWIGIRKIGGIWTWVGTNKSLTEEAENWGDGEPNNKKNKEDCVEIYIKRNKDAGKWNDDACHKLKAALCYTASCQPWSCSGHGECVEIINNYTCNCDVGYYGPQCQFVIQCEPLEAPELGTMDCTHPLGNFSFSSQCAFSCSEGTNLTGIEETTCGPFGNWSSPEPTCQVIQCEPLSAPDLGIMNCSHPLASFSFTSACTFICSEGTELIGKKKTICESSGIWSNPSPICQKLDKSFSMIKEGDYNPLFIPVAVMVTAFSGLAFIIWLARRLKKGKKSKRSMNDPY
Kind of assay: Inhibition of Selectin L binding. In outline: (§1)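 Wells coated with sLeX pentasaccharide ceramide analogue (100 pmol/well, dried from 1:1 methanol/water), blocked with 5% BSA-1 mM CaCl2/50 mM imidazole (pH 7.2) 1 h RT. Selectin-Ig fusion was precomplexed 30 min RT with biotinylated goat F(ab')2 anti-human IgG/streptavidin-alkaline phosphatase. Compounds (DMSO stock 10 mM; […]) were incubated with complex 30 min RT, then in wells 45 min at 37 °C. Detection used p-nitrophenyl phosphate in diethanolamine, pH 9.8.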

For the next assay, the target named is T2, E-selectin (Homo sapiens, UniProt P16581).
T2 sequence (P16581 whole entry): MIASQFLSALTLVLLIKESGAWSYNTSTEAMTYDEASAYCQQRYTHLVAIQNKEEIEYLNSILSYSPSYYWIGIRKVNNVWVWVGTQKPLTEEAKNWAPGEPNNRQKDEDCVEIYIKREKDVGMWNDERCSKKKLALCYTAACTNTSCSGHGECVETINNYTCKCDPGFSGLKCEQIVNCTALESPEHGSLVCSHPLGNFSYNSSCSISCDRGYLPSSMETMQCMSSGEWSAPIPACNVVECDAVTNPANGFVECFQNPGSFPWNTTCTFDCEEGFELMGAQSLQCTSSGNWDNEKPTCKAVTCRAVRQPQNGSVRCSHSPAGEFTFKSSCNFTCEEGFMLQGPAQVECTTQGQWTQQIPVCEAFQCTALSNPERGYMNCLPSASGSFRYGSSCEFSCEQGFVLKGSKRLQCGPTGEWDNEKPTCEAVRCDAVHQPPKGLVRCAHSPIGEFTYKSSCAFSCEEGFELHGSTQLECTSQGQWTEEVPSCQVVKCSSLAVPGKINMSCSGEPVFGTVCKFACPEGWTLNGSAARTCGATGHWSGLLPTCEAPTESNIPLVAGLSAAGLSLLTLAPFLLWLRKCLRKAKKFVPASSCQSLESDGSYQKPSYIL
The experiment in a line: Displacement of sialyl Lewis X (sLex) from selectin E.

The target in assay [1] is T3, P-selectin (Homo sapiens, UniProt P16109).
T3 sequence (P16109 whole entry): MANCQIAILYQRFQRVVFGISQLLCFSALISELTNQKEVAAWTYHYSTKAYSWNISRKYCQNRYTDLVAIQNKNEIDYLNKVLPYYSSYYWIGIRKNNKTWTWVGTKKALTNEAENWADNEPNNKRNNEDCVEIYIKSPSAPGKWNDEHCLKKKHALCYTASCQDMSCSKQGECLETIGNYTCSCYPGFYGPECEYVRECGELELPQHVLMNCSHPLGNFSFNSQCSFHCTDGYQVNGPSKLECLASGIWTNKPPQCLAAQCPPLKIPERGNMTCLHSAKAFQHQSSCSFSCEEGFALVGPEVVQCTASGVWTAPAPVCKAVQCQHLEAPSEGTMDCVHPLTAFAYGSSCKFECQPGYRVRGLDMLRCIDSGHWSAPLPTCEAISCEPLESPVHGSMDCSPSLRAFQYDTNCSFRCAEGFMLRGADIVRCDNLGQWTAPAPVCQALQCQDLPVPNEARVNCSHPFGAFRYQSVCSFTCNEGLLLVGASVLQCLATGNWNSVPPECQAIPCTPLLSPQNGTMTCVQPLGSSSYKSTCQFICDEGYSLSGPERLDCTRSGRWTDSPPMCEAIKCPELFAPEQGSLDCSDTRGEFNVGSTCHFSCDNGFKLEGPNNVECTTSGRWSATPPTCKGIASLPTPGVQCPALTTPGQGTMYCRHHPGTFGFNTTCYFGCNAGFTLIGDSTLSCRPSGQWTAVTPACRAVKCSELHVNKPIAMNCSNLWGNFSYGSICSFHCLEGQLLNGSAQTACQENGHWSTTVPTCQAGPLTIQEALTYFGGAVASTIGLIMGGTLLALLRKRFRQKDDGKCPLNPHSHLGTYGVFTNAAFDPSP
The experiment in a line: Inhibition of Selectin P binding. In outline: as §1

The target of assay [2] is T3, P-selectin. Kind of assay: The compound was tested for the concentration to inhibit 50% of Selectin P by blocking its activity; range is 250-500.

Usually IC50 stands for the concentration at which inhibition is half-maximal.

On to `CCCCCCCCCCCCCCC(CCCCCCCCCCCCCC)C(=O)N[C@H](COC1OC(C)C(O)C(O)C1O)C(=O)N[C@@H](CCC(=O)OC)C(=O)NC` (stereo partly specified), for which the IC50 at L-selectin is more than 500 µM; on E-selectin, more than 500 µM; at P-selectin [1], 37 µM.
In the case of `CCCCCCCCCCCCCCC(CCCCCCCCCCCCCC)C(=O)N[C@H](COC1OC(C)C(O)C(O)C1O)C(=O)NC(CC(=O)O)C(=O)NC` (stereo partly specified), the IC50 at L-selectin is 3.8 µM; on E-selectin, more than 500 µM; on P-selectin [1], 3.6 µM.
In the same order, the values of `CCCCCCCCCCCCCCC(CCCCCCCCCCCCCC)C(=O)N[C@@H](CO[C@H]1O[C@H](CO)[C@@H](O)[C@@H](O)[C@@H]1O)C(=O)N[C@H](CCC(=O)O)C(=O)NC` (stereo in doubt; 5d) are 4.4 µM, more than 1000 µM and 0.38 µM.
For the compound `CCCCCCCCCCCCCCCC(=O)N[C@H](COC1OC(C)C(O)C(O)C1O)C(=O)NC(CCC(=O)O)C(=O)NC` (stereo partly specified), the figures for the IC50 on P-selectin [2], on L-selectin and on E-selectin were 250 µM, 200 µM and more than 500 µM, respectively.
As for `CCCCCCCCCCCCCCC(CCCCCCCCCCCCCC)C(=O)N[C@H](CO[C@H]1O[C@H](CO)[C@@H](O)[C@@H](O)[C@@H]1O)C(=O)N[C@@H](CCC(=O)O)C(=O)NC`, the figures for the IC50 at L-selectin, on E-selectin and at P-selectin [1] were 4 µM, 3.5 µM and 0.45 µM, respectively.
On the same counts, the results for `CCCCCCCCCCCCCCC(CCCCCCCCCCCCCC)C(=O)N[C@@H](CO[C@H]1O[C@H](CO)[C@@H](O)[C@@H](O)[C@@H]1O)C(=O)N[C@H](CCC(=O)O)C(=O)NC` (stereo in doubt; 5c) are 4.2 µM, more than 1000 µM and 0.68 µM.
As for `CC(=O)N[C@H]1[C@H]([C@H](O)[C@H](O)CO)O[C@@](O[C@H]2[C@@H](O)[C@@H](CO)O[C@@H](O[C@@H]([C@H](O[C@@H]3O[C@@H](C)[C@@H](O)[C@@H](O)[C@@H]3O)[C@H](C=O)NC(C)=O)[C@H](O)CO)[C@@H]2O)(C(=O)O)C[C@@H]1O` [SIALYL LEWIS X], the IC50 on L-selectin and at P-selectin [1] was more than 1000 µM in each case.
Consider `CCCCCCCCCCCC(CCCCCCCCCCC)C(=O)N[C@H](COC1OC(C)C(O)C(O)C1O)C(=O)NC(CCC(=O)O)C(=O)NC` (stereo partly specified), for which the IC50 came to 12 µM on L-selectin, 160 µM at E-selectin and 15 µM at P-selectin [1].
On the same counts, the results for `CCCCCCCCCCCCCCC(CCCCCCCCCCCCCC)C(=O)N[C@@H](CO[C@H]1O[C@H](CO)[C@@H](O)[C@@H](O)[C@@H]1O)C(=O)N[C@H](CCC(=O)O)C(=O)NC` (stereo in doubt; 5b) are 3.1 µM, 16 µM and 0.42 µM.
On the same counts, the results for `CCCCCCCCCCCCCCC(CCCCCCCCCCCCCC)C(=O)N[C@@H](CO[C@H]1O[C@@H](C)[C@@H](O)[C@H](O)[C@@H]1O)C(=O)N[C@H](CCC(=O)O)C(=O)NC` are 0.8 µM, more than 100 µM and 0.3 µM.
Regarding `CCCCCCCCCCCCCCC(CCCCCCCCCCCCCC)C(=O)N[C@H](CO[C@H]1O[C@@H](C)[C@@H](O)[C@H](O)[C@@H]1O)C(=O)N[C@H](CCC(=O)O)C(=O)NC`, the IC50 was 0.7 µM on L-selectin, more than 1000 µM at E-selectin and 0.3 µM at P-selectin [1].
Take `CCCCCCCCCCCCCCC(CCCCCCCCCCCCCC)C(=O)N[C@H](CO[C@H]1O[C@@H](C)[C@@H](O)[C@H](O)[C@@H]1O)C(=O)N[C@@H](CCC(=O)O)C(=O)NC`: the figures for the IC50 on L-selectin, on E-selectin and on P-selectin [1] were 1.6 µM, more than 100 µM and 0.3 µM, respectively.
`CCCCCCCCCCCCCCC(CCCCCCCCCCCCCC)C(=O)N[C@@H](CO[C@H]1O[C@@H](C)[C@@H](O)[C@H](O)[C@@H]1O)C(=O)N[C@@H](CCC(=O)O)C(=O)NC`: the 50% inhibitory concentration (IC50) on L-selectin was 1.8 µM; on E-selectin, more than 1000 µM; at P-selectin [1], 0.6 µM.
With `CCCCCCCCCCCCCCC(CCCCCCCCCCCCCC)C(=O)N[C@H](COC1OC(C)C(O)C(O)C1O)C(=O)NC(CCC(=O)O)C(=O)OC` (stereo partly specified), the IC50 on L-selectin was 2.4 µM; at E-selectin it was more than 500 µM; on P-selectin [1], 1.6 µM.

Values taken from ChEMBL document CHEMBL1131156, “Studies on selectin blockers. 7. Structure-activity relationships of sialyl Lewis X mimetics based on modified Ser-Glu dipeptides” (J Med Chem, 1998).
